The target in assay [1] is T1, PAC1-PAC2 complex (Homo sapiens) (UniProt O95456+Q969U7). Nature of the assay: Inhibition of N-terminal mKG-labeled PAC1/C-terminal mKG-labeled PAC2 (unknown origin) protein-protein interaction at 0.1 uM preincubated for 1 hr with protein followed by another protein addition and measured after 17 hrs by fluorescence based protein-fragment complementation assay relative to control. The class given is protein-complex assay. The method in brief:
(§1)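 In vitro protein-fragment complementation assay. Compounds were added as DMSO solutions at 10, 1 or 0.1 μM. The decrease in fluorescence intensity was converted to percent inhibition.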

The target of assay [2] is T2, Proteasome assembly chaperone 3 (Homo sapiens) (UniProt Q9BT73).
T2 sequence (whole entry): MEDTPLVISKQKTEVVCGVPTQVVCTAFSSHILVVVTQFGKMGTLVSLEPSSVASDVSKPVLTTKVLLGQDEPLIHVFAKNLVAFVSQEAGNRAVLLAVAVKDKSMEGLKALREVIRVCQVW
Nature of the assay: Inhibition of N-terminal mKG-labeled PAC3/C-terminal mKG-labeled PAC3 homodimer (unknown origin) protein-protein interaction at 10 uM preincubated for 1 hr with protein followed by another protein addition and measured after 17 hrs by fluorescence based protein-fragment complementation assay relative to control. In short, it runs like this: as §1

Assay [3] concerns the target T1, PAC1-PAC2 complex (Homo sapiens). In words: Inhibition of N-terminal mKG-labeled PAC1/C-terminal mKG-labeled PAC2 (unknown origin) protein-protein interaction at 10 uM preincubated for 1 hr with protein followed by another protein addition and measured after 17 hrs by fluorescence based protein-fragment complementation assay relative to control. The class given is protein-complex assay. The method in brief: as §1

Assay [4] deals with T2, Proteasome assembly chaperone 3 (Homo sapiens). In words: Inhibition of N-terminal mKG-labeled PAC3/C-terminal mKG-labeled PAC3 homodimer (unknown origin) protein-protein interaction at 1 uM preincubated for 1 hr with protein followed by another protein addition and measured after 17 hrs by fluorescence based protein-fragment complementation assay relative to control. In short, it runs like this: as §1

The target in assay [5] is T1, PAC1-PAC2 complex (Homo sapiens). In words: Inhibition of N-terminal mKG-labeled PAC1/C-terminal mKG-labeled PAC2 (unknown origin) protein-protein interaction at 1 uM preincubated for 1 hr with protein followed by another protein addition and measured after 17 hrs by fluorescence based protein-fragment complementation assay relative to control. It is filed as protein-complex assay. In short, it runs like this: as §1

The target in assay [6] is T2, Proteasome assembly chaperone 3 (Homo sapiens). Nature of the assay: Inhibition of N-terminal mKG-labeled PAC3/C-terminal mKG-labeled PAC3 homodimer (unknown origin) protein-protein interaction at 0.1 uM preincubated for 1 hr with protein followed by another protein addition and measured after 17 hrs by fluorescence based protein-fragment complementation assay relative to control. The method in brief:
as §1

Another assay addresses T3, PAC1-PAC2 complex (Homo sapiens, UniProt O95456+Q969U7).
T3 sequence (O95456 whole entry): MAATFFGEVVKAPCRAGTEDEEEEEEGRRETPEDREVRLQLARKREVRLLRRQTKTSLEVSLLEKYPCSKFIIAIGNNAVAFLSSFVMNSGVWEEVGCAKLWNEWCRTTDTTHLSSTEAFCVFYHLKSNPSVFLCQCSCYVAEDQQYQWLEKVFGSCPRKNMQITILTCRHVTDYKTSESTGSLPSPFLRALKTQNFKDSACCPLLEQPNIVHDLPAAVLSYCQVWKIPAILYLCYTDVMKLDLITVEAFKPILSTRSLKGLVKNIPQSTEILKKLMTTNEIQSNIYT
T3 sequence (Q969U7 whole entry): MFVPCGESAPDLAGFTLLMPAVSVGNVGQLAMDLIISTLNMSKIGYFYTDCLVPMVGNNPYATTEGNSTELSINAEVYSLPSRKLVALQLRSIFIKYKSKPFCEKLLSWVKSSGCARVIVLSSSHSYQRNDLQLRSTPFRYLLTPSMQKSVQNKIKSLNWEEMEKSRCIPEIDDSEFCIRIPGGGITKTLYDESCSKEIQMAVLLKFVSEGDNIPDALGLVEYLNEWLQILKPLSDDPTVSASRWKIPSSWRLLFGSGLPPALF
In words: Inhibition of PAC1/PAC2 heterodimer (unknown origin) protein-protein interaction. It is filed as protein-complex assay.

Assay [7] deals with T4, Proteasome assembly chaperone 3 (Homo sapiens, UniProt Q9BT73).
T4 sequence (Q9BT73 whole entry): T2 sequence (whole entry)
In words: Inhibition of PAC3 homodimer (unknown origin) protein-protein interaction.

pIC50: −log10 of the molar value.

With `COc1c(C)c(OC(=O)c2ccc(Oc3cccc(C(=O)Oc4c(C)c(C)c(C(=O)Oc5c(C)c(C)c(C(=O)O)c(OC)c5C)c(OC)c4C)c3C)cc2)c(C)c(C)c1C(=O)O`, the inhibition is 15% in assay [1]; 98% in assay [2]; 91% in assay [3]; 40% in assay [4]; 37% in assay [5]; 4% in assay [6].

For `COc1c(C)c(OC(=O)c2c(C)c(C)c(OCc3cccc(COc4c(C)c(C)c(C(=O)Oc5c(C)c(C)c(C(=O)O)c(OC)c5C)c(OC)c4C)c3Br)c(C)c2OC)c(C)c(C)c1C(=O)O`, the inhibition in assay [1] was found to be 3%; in assay [2], 86%; in assay [3], 57%; in assay [4] it was 38%; in assay [5], 5%; in assay [6] it was 26%.

In the case of `COc1c(C)c(OC(=O)c2c(C)c(C)c(OC[C@@H]3OC(=O)O[C@H]3COc3c(C)c(C)c(C(=O)Oc4c(C)c(C)c(C(=O)O)c(OC)c4C)c(OC)c3C)c(C)c2OC)c(C)c(C)c1C(=O)O`, the inhibition in assay [1] amounted to 15%; in assay [2] it was 41%; in assay [3], 49%; in assay [4], 5%; in assay [5] it was 17%; in assay [6], 2%.

Turning to `COCOC(=O)c1c(C)c(C)c(OC(=O)c2c(C)c(C)c(OC(=O)c3c(C)c(C(=O)Oc4c(C)c(C)c(C(=O)Oc5c(C)c(C)c(C(=O)OCOC)c(OC)c5C)c(OC)c4C)c(OC)c(C)c3OC)c(C)c2OC)c(C)c1OC`, the inhibition was found to be 3% in assay [1]; 2% in assay [2]; 1% in assay [3]; 5% in assay [4]; 0% in assay [5]; 12% in assay [6].

For the molecule `COc1c(C)c(OC(=O)c2c(C)c(C)c(OC(=O)c3c(C)c(C(=O)Oc4c(C)c(C)c(C(=O)Oc5c(C)c(C)c(C(=O)O)c(OC)c5C)c(OC)c4C)c(O)c(C)c3O)c(C)c2OC)c(C)c(C)c1C(=O)O`, the inhibition in assay [1] was determined as 21%; in assay [2] it was 94%; in assay [3], 69%; in assay [4], 17%; in assay [5] it was 23%; in assay [6], 4%.

Regarding `COc1c(C)c(OC(=O)c2c(C)c(C)c(OCc3cccc(COc4c(C)c(C)c(C(=O)Oc5c(C)c(C)c(C(=O)O)c(OC)c5C)c(OC)c4C)n3)c(C)c2OC)c(C)c(C)c1C(=O)O`, the inhibition in assay [1] was 9%; in assay [2], 88%; in assay [3] it was 40%; in assay [4], 43%; in assay [5], 5%; in assay [6] it was 18%.

As to `COc1c(C)c(OC(=O)c2ccc(Oc3cccc(C(=O)Oc4c(C)c(C)c(C(=O)Oc5c(C)c(C)c(C(=O)O)c(OC)c5C)c(OC)c4C)c3C)c(C)c2)c(C)c(C)c1C(=O)O`, the inhibition in assay [1] amounted to 1%; in assay [2], 99%; in assay [3], 89%; in assay [4] it was 34%; in assay [5] it was 31%; in assay [6], 19%.

With `COc1c(C)c(OC(=O)c2c(C)c(C)c(OC(=O)c3c(C)c(C(=O)Oc4c(C)c(C)c(C(=O)Oc5c(C)c(C)c(C(=O)O)c(OC)c5C)c(OC)c4C)c(OC)c(C)c3OC)c(C)c2OC)c(C)c(C)c1C(=O)O`, the inhibition came out at 9% in assay [1]; 85% in assay [2]; 38% in assay [3]; 49% in assay [4]; 2% in assay [5]; 29% in assay [6].

With `COc1c(C)c(OC(=O)c2c(C)c(C)c(OC(=O)c3c(C)c(Oc4c(C)c(C)c(C(=O)Oc5c(C)c(C)c(C(=O)O)c(OC)c5C)c(OC)c4C)c(O)c(C)c3O)c(C)c2OC)c(C)c(C)c1C(=O)O`, the inhibition in assay [1] was 9%; in assay [4] it was 94%; in assay [5], 9%; in assay [6] it was 85%. Further, the pIC50 is below 3.60 on PAC1-PAC2 complex and 7.70 in assay [7].

`COCOC(=O)c1c(C)c(C)c(OC(=O)c2c(C)c(C)c(OCc3cccc(COc4c(C)c(C)c(C(=O)Oc5c(C)c(C)c(C(=O)OCOC)c(OC)c5C)c(OC)c4C)c3Br)c(C)c2OC)c(C)c1OC`: the inhibition in assay [1] was 3%; in assay [2], 0%; in assay [3] it was 6%; in assay [4], 0%; in assay [5], 0%; in assay [6], 0%.

As to `COc1c(C)c(OC(=O)c2ccc(Oc3cccc(C(=O)Oc4c(C)c(C)c(C(=O)Oc5c(C)c(C)c(C(=O)O)c(OC)c5C)c(OC)c4C)c3)cc2)c(C)c(C)c1C(=O)O`, the inhibition in assay [1] came out at 9%; in assay [2] it was 99%; in assay [3], 98%; in assay [4], 37%; in assay [5], 35%; in assay [6] it was 7%.

The molecule `COc1c(C)c(OC(=O)c2c(C)c(C)c(OC(=O)C3=C(C)[C@@](C)(O)[C@@]4(O)Oc5c(C)c(OC)c(C(=O)Oc6c(C)c(C)c(C(=O)O)c(OC)c6C)c(C)c5C[C@@]4(C)C3=O)c(C)c2OC)c(C)c(C)c1C(=O)O` had a pIC50 in assay [7] below 3.60.

On to `COc1c(C)c(O)c(C)c(C)c1C(=O)Oc1c(C)c(C)c(C(=O)O)c(OC)c1C`, for which the inhibition in assay [1] is 3%; in assay [2], 21%; in assay [3] it was 11%; in assay [4], 9%; in assay [5], 0%; in assay [6], 11%.

The molecule `COc1c(C)c(OC(=O)c2c(C)c(C)c(OC(=O)c3c(C)cc(O)c(Cc4c(C)c(C(=O)Oc5c(C)c(C)c(C(=O)Oc6c(C)c(C)c(C(=O)O)c(OC)c6C)c(OC)c5C)c(O)c(C)c4O)c3O)c(C)c2OC)c(C)c(C)c1C(=O)O` gave a pIC50 in assay [7] below 3.60.

Consider `COc1c(C)c(OC(=O)c2c(C)c(C)c(OC/C=C/COc3c(C)c(C)c(C(=O)Oc4c(C)c(C)c(C(=O)O)c(OC)c4C)c(OC)c3C)c(C)c2OC)c(C)c(C)c1C(=O)O`, for which the inhibition is 5% in assay [1]; 94% in assay [2]; 68% in assay [3]; 30% in assay [4]; 16% in assay [5]; 7% in assay [6].

On to `COc1c(C)c(OC(=O)c2c(C)c(C)c(OC(=O)CCC(=O)Oc3c(C)c(C)c(C(=O)Oc4c(C)c(C)c(C(=O)O)c(OC)c4C)c(OC)c3C)c(C)c2OC)c(C)c(C)c1C(=O)O`, for which the inhibition was determined as 5% in assay [1]; 34% in assay [2]; 28% in assay [3]; 9% in assay [4]; 16% in assay [5]; 0% in assay [6].

Take `COc1c(C)c(OC(=O)c2c(C)c(C)c(OC[C@H](O)[C@@H](O)COc3c(C)c(C)c(C(=O)Oc4c(C)c(C)c(C(=O)O)c(OC)c4C)c(OC)c3C)c(C)c2OC)c(C)c(C)c1C(=O)O`: the inhibition was found to be 5% in assay [1]; 53% in assay [2]; 39% in assay [3]; 17% in assay [4]; 17% in assay [5]; 0% in assay [6].

Values taken from ChEMBL document CHEMBL4382236, “Synthesis and biological evaluation of thielocin B1 analogues as protein-protein interaction inhibitors of PAC3 homodimer” (Bioorg Med Chem, 2018).
